Data set [1] in a line: Solubility in water at room temperature. Type of data set: physicochemical. To be noted: read-out: S. In outline: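 Excess boron compound was dissolved, and the undissolved material was removed by membrane filtration. Boron concentration of the saturated solution was measured by ICP-AES. Three replicates, mean ± SE.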
The test system of another data set is TIG-1-20. As to the kind of experiment: Cytotoxicity of compound towards TIG-1-20 hybrobrast cells, expressed as survival ratio of cells. Type of data set: functional, Homo sapiens.
A further data set has as its system B16. As to the kind of experiment: Cytotoxicity of compound towards B-16 melanoma cells, expressed as survival ratio of cells. Type of data set: functional, Mus musculus.

≈ marks a conversion by molar mass, not a printed value.

For the compound `NC(Cc1ccc(B(O)O)cc1)C(=O)NC(CO)CO` (configuration not stated), in data set [1], the solubility amounted to 660 mM (≈ 186 mg/mL). The Survival ratio in the data set with TIG-1-20 is reported as 71%; in the data set with B16, 60%.
Regarding `NC(Cc1ccc(B(O)O)cc1)C(=O)O` (configuration not stated), in data set [1], the solubility is 7.7 mM (≈ 1.61 mg/mL). Further, the Survival ratio in the data set with TIG-1-20 and with B16 was 20% throughout.
As for `NC(Cc1ccc(B(O)O)cc1)C(=O)NC(COC(CO)CO)COC(CO)CO` (configuration not stated), in data set [1], the solubility came out at 1200 mM (≈ 516 mg/mL). Further, the values for the Survival ratio with TIG-1-20 and with B16 were 73% and 62%, respectively.
For the compound `NC(Cc1ccc(B(O)O)cc1)C(=O)NCCO` (configuration not stated), the solubility in data set [1] came to 600 mM (≈ 151 mg/mL). The Survival ratio with TIG-1-20 is listed as 66%; in the data set with B16, 60%.

For the origin of these results see ChEMBL document CHEMBL1128357, “Synthesis and biological properties of water-soluble p-boronophenylalanine derivatives. Relationship between water solubility, cytotoxicity, and cellular uptake” (J Med Chem, 1995).
